Screens: PubChem BioAssay, several laboratories
Sampled rows, rich in hits. Any-hit rate of the full collection: about 3.6%.
STAT3 activator: activators of IL-6 induced STAT3 signaling; U3A cells, IL-6 STAT3-luciferase reporter, luminescence; 100% = signal with IL-6 EC80 alone; activation (% of control), % at 5.6 µM; 190,000 compounds, 0.91% hits; AID 871;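 active = activation above the screen-wide mean of compound activation plus 3 SD, cut at about 130% in these data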;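 also: 0% = background luminescence of wells with medium and substrate only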
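Detection: reporter luminescence signal / Assay system: STAT1-lacking human U3A cells, STAT3 luciferase reporter / Incubation: compound pre-incubation 1 h before IL-6, then 6 h stimulation at 37 °C / Control set: IL-6-only high control / Read-out: % activation relative to IL-6 control / Probe or stimulus: Interleukin-6, 33 ng/mL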
HSF1 inh: HSF1 inhibition. 300,000 compounds, 0.77% hits. activity change, negative = inhibition, % at 7.5 µM (by protocol). NIH3T3-HGL HSE-luciferase, MG132-induced, luminescence 8 h; active compounds read low. AID 2098;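 active = more than half of replicate wells show activity change below -50%, luminescence cut by over half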;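 also: luciferase reports HSF-1 transcriptional activity via heat shock element; 0% = median of DMSO wells and -100% = zero luminescence signal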
AHR act: activates the human aryl hydrocarbon receptor. P35869. AHR-responsive luciferase reporter cells, luminescence. activation, % at 5 µM. 320,000 compounds, 2.5% hits. AID 2796; in the data active = activation above about 47%;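 also: 0% = vehicle wells and 100% = reference agonist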
Target sequence (P35869 whole entry, looked up): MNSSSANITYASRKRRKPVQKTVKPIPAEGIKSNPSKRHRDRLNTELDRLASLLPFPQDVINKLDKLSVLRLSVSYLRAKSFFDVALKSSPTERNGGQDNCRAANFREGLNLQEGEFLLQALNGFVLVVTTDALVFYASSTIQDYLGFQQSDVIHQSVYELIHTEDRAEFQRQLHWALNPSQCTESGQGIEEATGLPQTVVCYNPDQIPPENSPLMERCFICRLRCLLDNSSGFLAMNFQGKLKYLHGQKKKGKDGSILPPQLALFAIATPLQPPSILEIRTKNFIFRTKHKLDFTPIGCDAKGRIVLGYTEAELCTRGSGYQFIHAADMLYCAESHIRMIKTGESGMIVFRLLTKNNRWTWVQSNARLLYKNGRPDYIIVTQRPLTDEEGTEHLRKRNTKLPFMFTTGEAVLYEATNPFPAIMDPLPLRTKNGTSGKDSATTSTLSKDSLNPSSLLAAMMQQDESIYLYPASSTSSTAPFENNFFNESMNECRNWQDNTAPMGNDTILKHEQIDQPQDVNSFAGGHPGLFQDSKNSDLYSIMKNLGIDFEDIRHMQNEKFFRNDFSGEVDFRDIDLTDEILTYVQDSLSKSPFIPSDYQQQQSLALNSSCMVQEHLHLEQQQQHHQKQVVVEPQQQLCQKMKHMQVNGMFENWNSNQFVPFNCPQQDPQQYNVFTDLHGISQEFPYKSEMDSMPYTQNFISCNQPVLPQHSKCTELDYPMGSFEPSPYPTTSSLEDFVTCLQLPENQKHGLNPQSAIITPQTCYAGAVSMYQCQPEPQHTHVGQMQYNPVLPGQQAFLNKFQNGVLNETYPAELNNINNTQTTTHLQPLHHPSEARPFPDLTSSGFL
PolyA inh: yeast polyadenylation inhibition; S. cerevisiae SKY197-pL101 polyadenylation reporter, beta-gal luminescence; efflux-impaired pdr1/pdr3 knockout yeast; score 100 = 6 SD above DMSO; activity score, % at 12 µM; 300,000 compounds, 0.02% hits;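 active = lowest replicate activity score at least 50, where 100 means six control SD above control mean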;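 also: yeast exposed to compound for 9 h at 30 °C; higher score means more reporter readthrough which indicates perturbed polyadenylation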
PERK inhibitor: human PERK inhibition, primary cell-based screen. 220,000 compounds, 0.17% hits. CHO PERK-DD fusion, SEAP luminescence translation reporter. Q9NZJ5. inhibition, % at 5.6 µM. AID 1416;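 active = inhibition above the mean inhibition of all tested compounds plus 3 SD, set separately per screening campaign, cut at about 2.9% in these data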;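 also: PERK kinase domain activated by AP20187 dimerizer at 100 nM; 0% = DMSO with dimerizer and 100% = rapamycin at 8.4 µM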
Hsp70 activator: Hsp70 transcriptional activation, primary screen | activation, % at 10 µM | HeLa Hsp70 promoter luciferase reporter, luminescence; scaled: vehicle 0, proteasome-inhibitor control 100% | 200,000 compounds, 0.04% hits | AID 1203;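 active = activation above the mean across all tested compounds plus 3 SD, cutoff set per campaign, cut at about 5.5% in these data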;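 also: 100% = MG132 at 30 µM as the positive control and 0% = DMSO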
An asterisk follows results filed as active; . = no result shown.

SMILES | STAT3 activator | HSF1 inh | AHR act | PolyA inh | PERK inhibitor | Hsp70 activator
Oc1c(N=Nc2ccccn2)ccc2ccccc12 | 96.6 | 183.9 | 67.8* | -12.9 | 0.3 | 0.2
Cc1c(/C=N/NC(=O)c2ccc(O)cc2)c2ccccn2c1C(=O)c1ccc(F)cc1 | 112.5 | -3.7 | 3.5 | 12.9 | -0.7 | 0.1
C=CCn1c(=NC(=O)c2ccc(S(=O)(=O)N3CCc4ccccc4C3)cc2)sc2cc(S(N)(=O)=O)ccc21 | 130.6 | 2.3 | 1.9 | 10.3 | -0.7 | -0.3
Cc1ccc(C(=O)Nc2ccc3cn[nH]c3c2)cc1S(=O)(=O)N1CCOCC1 | 141.9* | 5.1 | 16.6 | 6.9 | 1.1 | 0.2
Cc1ccc(Oc2ccccc2NC(=O)C2=COCCO2)cc1 | . | 6.0 | 3.8 | 25.8 | . | .
Nc1cc(N)nc(SCC(=O)Nc2cc(S(=O)(=O)N3CCOCC3)ccc2Cl)n1 | . | 10.1 | 1.9 | -8.1 | . | .
Cc1ccc2[nH]c(=O)c3cc(C(=O)N4CCN(C(=O)c5ccco5)CC4)sc3c2c1 | 87.0 | 2.0 | 78.2* | -11.6 | -1.0 | -0.4
O=C(Nc1nnc(CCc2ccccc2)s1)c1ccccc1F | . | 16.5 | -3.6 | -8.6 | . | .
CCc1c(C)sc(NC(=S)N2CC(C)OC(C)C2)c1C(=O)OC (configuration not stated) | 103.6 | . | 31.3 | -11.2 | 0.3 | 0.1
COc1ccc(/C=N/NC(=O)Cc2cccs2)cc1 | . | 17.7 | 11.8 | -3.8 | 0.0 | .
CCOc1ccc2oc(C(=O)N3CC(C)OC(C)C3)c(C)c2c1 (configuration not stated) | . | 6.6 | 6.8 | 7.9 | . | .
CCCNC(=O)Nc1ccc(C(F)(F)F)cc1 | 101.4 | 6.2 | 2.8 | 1.7 | 1.5 | 0.0
COCC(=O)Nc1c(C(=O)Nc2ccc3c(c2)OCCO3)oc2ccccc12 | 102.2 | 22.9 | 55.3* | -17.3 | 0.5 | -0.2
COCCNC(=S)N/N=C(\C)c1cc2ccccc2o1 | 92.1 | 13.0 | 68.2* | 8.3 | -0.4 | 0.0
CC(/C=C/c1ccc2c(c1)OCO2)=N/NC(=O)c1ccc(C)nc1 | 102.0 | -0.9 | 40.7 | 4.0 | 1.3 | 0.4
CCOC(=O)C1C(=O)OC(C)(C)C1C(C)C(=O)c1ccc(C)cc1 (configuration not stated) | 101.3 | -52.1* | -0.7 | 10.7 | 0.3 | 0.1
Cc1c(/C=N/NC(=O)c2cccnc2)c2ccccn2c1C(=O)c1ccc(F)cc1 | 100.1 | -0.2 | 73.0* | 16.5 | -1.4 | 0.0
CCCNC(=O)C1CNc2ccccc2O1 (configuration not stated) | 134.0* | 11.1 | 16.1 | -3.0 | 1.1 | -0.1
COc1cccc(Nc2nc(-c3sc(N)nc3C)cs2)c1 | 108.2 | -4.0 | 104.8* | 11.4 | 0.7 | -0.2
[O-]/C(=C(\C(=S)Nc1cccc2ccccc12)[n+]1ccccc1)c1ccc2c(c1)OCCO2 | 133.9* | -23.1 | 39.0 | 15.2 | -0.5 | -0.4
CCCc1c(C(=O)N/N=C/c2cccs2)nnn1-c1nonc1N | . | 1.3 | 61.3* | 7.0 | . | .
CCN1C(=O)C(CC(=O)Nc2ccc(OC)cc2)N(Cc2ccc3c(c2)OCO3)C1=S (configuration not stated) | 102.5 | -77.6* | 21.7 | -0.9 | -0.5 | -0.2
Cc1cc(=O)oc2cc(OCC(=O)Nc3ccccc3C(N)=O)c(Cl)cc12 | . | 5.2 | 1.7 | 14.3 | . | .
COc1ccccc1-c1nc2ccccc2c(=O)n1NC(=O)c1cccs1 | 98.6 | 1.8 | 3.2 | 8.5 | 0.7 | -0.1
CCC(C)(C)NC(=O)CN(C(=O)C(=O)Nc1ccc2c(c1)OCCO2)C1CC1 | . | -4.5 | 1.0 | 24.3 | . | .
SMILES | STAT3 activator | HSF1 inh | AHR act | PolyA inh | PERK inhibitor | Hsp70 activator
COc1ccccc1CCNC(=O)C(=O)c1cn(CC(=O)N2CCOCC2)c2ccccc12 | . | 17.2 | 9.1 | -7.1 | . | .
CCSc1nnc(NC(=O)CCN2C(=O)C3CCCCC3C2=O)s1 (configuration not stated) | . | . | 4.2 | . | . | .
O=C(Nc1ccccc1Oc1ccccc1)c1cc([N+](=O)[O-])ccc1Cl | 97.8 | 12.3 | 108.3* | -17.3 | 0.1 | -0.3
Cc1cccc(OCCn2cc(/C=N/NC(=O)c3ccncc3)c3ccccc32)c1 | 101.4 | 1.8 | 24.6 | -11.8 | 0.0 | -0.3
CCC(CC)c1nnc(NC(=O)c2cc(C(=O)OC)cc([N+](=O)[O-])c2)s1 | 83.9 | 3.9 | 13.0 | 18.4 | -0.3 | -0.4
CCC(=O)Nc1nc2ccc(NC(C)=O)cc2s1 | 104.8 | 11.1 | 75.8* | 6.3 | -0.6 | -0.1
CC(=O)CCc1ccc(OCC(O)CNCCOc2ccc(C)cc2)cc1 (configuration not stated) | . | -5.9 | 0.4 | 12.2 | . | .
O=C(N/N=C/c1cc2c(cc1Cl)OCO2)c1cccc(Br)c1 | . | 4.3 | 32.3 | -15.3 | . | .
O=C(N/N=C/c1cccnc1)c1ccc(Cn2cc([N+](=O)[O-])cn2)o1 | 95.0 | 7.7 | 62.5* | -1.2 | -0.5 | 0.3
COc1ccc(OC)c(CNC(=O)COc2cc(=O)n(C)c3ccccc23)c1 | 99.2 | 2.4 | 57.0* | -4.6 | -1.4 | -0.3
COc1cc(/C=N/NC(=O)c2ccc3c(c2)OCO3)ccc1O | . | 3.6 | . | 5.1 | . | .
CC(=C\c1ccccc1)/C=C1/SC(=S)N(CCC(=O)Nc2ccccn2)C1=O | 111.5 | -91.2* | -1.9 | -14.1 | 1.7 | -0.2
COc1c(O)cc2c(c1O)C(=O)CC(c1ccccc1)O2 (configuration not stated) | . | 14.3 | . | 2.8 | 1.0 | 0.0
CCCCN(C(=O)Cc1ccc2c(c1)OCCO2)c1c(N)n(CCC)c(=O)[nH]c1=O | . | . | 0.9 | . | . | .
Cn1c(=N)n(CC(=O)c2ccc(Br)s2)c2ccccc21 | 166.6* | -26.2 | 71.2* | 1.0 | -2.0 | 0.2
CC1CCCN(c2ncnc3c2cnn3-c2ccc(Cl)cc2)C1 (configuration not stated) | . | -90.2* | -2.6 | 0.4 | . | .
CN(c1ccccc1)S(=O)(=O)c1ccc(C(=O)N2CCCC(C(F)(F)F)C2)cc1 (configuration not stated) | . | 1.7 | 4.5 | 4.7 | . | .
CC(=O)Nc1ccc(C(F)(F)F)cc1Cl | . | -2.4 | 0.9 | 12.8 | 1.2 | .
COc1nc(NCCc2ccc(OC)c(OC)c2)nc(Nc2ccccc2)n1 | . | 15.5 | 48.1* | -7.5 | . | .
O=C(CSc1nnc2ccc(-c3cccnc3)nn12)Nc1ccc(F)cc1 | . | 0.2 | 60.8* | -11.8 | . | .
CCOC(=O)c1c(NC(=O)COC(=O)c2nccnc2N)sc(C(=O)N(C)C)c1C | . | -50.5* | 0.0 | 15.3 | . | .
O=C(O)CCNc1cc(N2CCN(C(=O)c3ccco3)CC2)c2noc3c2c1C(=O)c1ccccc1-3 | . | 0.1 | 56.9* | -8.2 | . | .
COc1ccccc1C(=O)Oc1ccc(C(C)(C)C)cc1 | 102.3 | 3.6 | -0.7 | -13.2 | 0.9 | 0.0
O=C(O)c1cccn2c(=O)c3ccccc3nc12 | 105.6 | -3.2 | 2.2 | -6.0 | 0.0 | -0.5
COc1ccccc1NC(=S)NCc1ccccn1 | 97.8 | 23.7 | 10.3 | -4.3 | 0.6 | -0.3
N=c1scc(-c2ccccc2)n1/N=C/c1ccco1 | 128.9 | -0.3 | 27.6 | 16.6 | 0.5 | 0.3
CCOc1ccc(CCNC(=O)c2nn(C)c3c2CS(=O)(=O)c2ccccc2-3)cc1 | . | -53.1* | 5.7 | -12.5 | . | .
